Test results as given in ChEMBL document CHEMBL5678798 (Clin Cancer Res, 2009).
Active and inactive are the calls of the source. The rule behind the calls is not given here.

Columns and labels:
[1] = system: KARPAS-299; assay: Antiproliferative activity against human KARPAS-299 cells assessed as reduction in cell viability after 72 hrs by CellTiter-Glo assay; type: functional, cell-based; details: KARPAS-299, 72 h
In short: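 Cells seeded in 96-well plates, left overnight at 37°C, then exposed to a range of test concentrations for 72 h. Viability read by CellTiter-Glo luminescence; IC50 from four-parameter curve fit. Lines kept at 37°C, 5% CO2, in recommended growth medium.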

[2] = system: COLO 205; assay: Induction of cell cycle arrest in human COLO 205 cells assessed as decrease in cells accumulation at G2/M phase at 0.03 to 10 uM incubated for 24 to 48 hrs by propidium iodide staining based flow cytometric analysis; type: functional; details: dose 0.03-10 µM, time lower 24.0 hrs, time upper […]
In short: (§1)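 COLO 205, MCF-7 or NCI-H929 cells seeded in 96-well plates overnight at 37°C, then exposed to DMSO or increasing compound concentrations for 24 or 48 h. Fixed and stained with propidium iodide (Vindelov method), then analysed by flow cytometry for sub-G1, G1, S and G2-M fractions. Experiment repeated twice.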

[3] = system: MCF7; assay: Induction of cell cycle arrest in human MCF7 cells assessed as decrease in cells accumulation at S phase at 0.03 to 10 uM incubated for 24 to 48 hrs by propidium iodide staining based flow cytometric analysis; type: functional; details: dose 0.03-10 µM, time lower 24.0 hrs, time upper […]; in short: as §1
[4] = system: COLO 205; assay: Induction of cell cycle arrest in human COLO 205 cells assessed as cells accumulation at G1 phase at 1 umol/L incubated for 48 hrs by propidium iodide staining based flow cytometric analysis (reference value: 65%); type: functional; details: dose 1 µmol/L, at 1 µM; in short: as §1
[5] = system: NCI-H929; assay: Induction of cell cycle arrest in human NCI-H929 cells assessed as cells accumulation at S phase at 1 umol/L incubated for 48 hrs by propidium iodide staining based flow cytometric analysis (reference value: 15%); type: functional; details: dose 1 µmol/L, at 1 µM; in short: as §1
[6] = system: NCI-H929; assay: Induction of cell cycle arrest in human NCI-H929 cells assessed as cells accumulation at G2 phase at 1 umol/L incubated for 48 hrs by propidium iodide staining based flow cytometric analysis (reference value: 33%); type: functional; details: dose 1 µmol/L, at 1 µM; in short: as §1
[7] = In vivo inhibition of IGF1R in mouse NIH-3T3/LISN cells xenografted in IGF1-stimulated nu/nu CD-1 mouse assessed as reduction in IGF1R phosphorylation at 3.5 umol/L blood compound concentration pretreated for 4 hrs followed by IGF1 stimulation and measured after 10 min by […] relative to control; type: functional; details: dose 3.5 µmol/L; time 250 min; 4.167 h; at 3.5 µM
In short: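 Female nu/nu CD-1 mice, three per group, bearing ~500 mm3 tumors, given one oral dose of compound or vehicle. At 4 h, 10 µg hIGF-I i.v. via tail vein; saline controls. Tumor and blood taken 10 min later. Tumor lysates in RIPA captured on anti-IGF-IR plates and probed with europium anti-phosphotyrosine. Phospho/total IGF-IR expressed as % of ligand-stimulated control. Blood levels by LC-MS/MS.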

[8] = biological target: Serine/threonine-protein kinase B-raf (Homo sapiens, UniProt P15056, V600E); assay: Inhibition of B-Raf V600E mutant (unknown origin)
[9] = biological target: Mitogen-activated protein kinase 8 (Homo sapiens, UniProt P45983); assay: Inhibition of JNK1 (unknown origin)
[10] = biological target: Cyclin-dependent kinase 16 (Homo sapiens, UniProt Q00536); assay: Inhibition of PCTAIRE1 (unknown origin)
Cyclin-dependent kinase 16, sequence (Q00536 whole entry): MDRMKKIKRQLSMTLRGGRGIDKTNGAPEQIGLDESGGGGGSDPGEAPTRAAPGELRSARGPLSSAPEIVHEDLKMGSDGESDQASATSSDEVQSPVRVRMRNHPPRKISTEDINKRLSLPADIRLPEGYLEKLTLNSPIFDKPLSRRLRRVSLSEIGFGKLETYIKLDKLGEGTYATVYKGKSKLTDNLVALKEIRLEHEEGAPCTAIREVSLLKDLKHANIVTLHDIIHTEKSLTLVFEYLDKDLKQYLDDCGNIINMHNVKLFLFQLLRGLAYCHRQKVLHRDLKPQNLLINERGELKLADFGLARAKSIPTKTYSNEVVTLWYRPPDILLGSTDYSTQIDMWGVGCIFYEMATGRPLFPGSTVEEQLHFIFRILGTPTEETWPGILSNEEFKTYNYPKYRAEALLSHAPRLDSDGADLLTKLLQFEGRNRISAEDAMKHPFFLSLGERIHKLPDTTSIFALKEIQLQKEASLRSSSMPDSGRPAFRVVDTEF

[11] = Inhibition of mouse YAK3
[12] = biological target: Dual specificity mitogen-activated protein kinase kinase 7 (Homo sapiens) (UniProt O14733); assay: Inhibition of N-terminal GST-tagged recombinant human MKK7beta (2 to end residues) expressed in Escherichia coli at 0.3 uM by filter binding assay relative to control
In short: (§2)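 Outsourced single-concentration screen in a commercial panel of 233 protein kinases, run as radiometric filter-binding activity assays. Test agent was tested at 0.3 or 3 µmol/L, as given in each line, from a 10 mmol/L DMSO stock. Activity is expressed as percent inhibition relative to control.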

[13] = biological target: Serine/threonine-protein kinase Nek11 (Homo sapiens) (UniProt Q8NG66); assay: Inhibition of 6His-tagged recombinant human full-length NEK11 expressed in baculovirus infected Sf21 cells at 0.3 uM by filter binding assay relative to control
Serine/threonine-protein kinase Nek11 (Homo sapiens), sequence (Q8NG66 whole entry): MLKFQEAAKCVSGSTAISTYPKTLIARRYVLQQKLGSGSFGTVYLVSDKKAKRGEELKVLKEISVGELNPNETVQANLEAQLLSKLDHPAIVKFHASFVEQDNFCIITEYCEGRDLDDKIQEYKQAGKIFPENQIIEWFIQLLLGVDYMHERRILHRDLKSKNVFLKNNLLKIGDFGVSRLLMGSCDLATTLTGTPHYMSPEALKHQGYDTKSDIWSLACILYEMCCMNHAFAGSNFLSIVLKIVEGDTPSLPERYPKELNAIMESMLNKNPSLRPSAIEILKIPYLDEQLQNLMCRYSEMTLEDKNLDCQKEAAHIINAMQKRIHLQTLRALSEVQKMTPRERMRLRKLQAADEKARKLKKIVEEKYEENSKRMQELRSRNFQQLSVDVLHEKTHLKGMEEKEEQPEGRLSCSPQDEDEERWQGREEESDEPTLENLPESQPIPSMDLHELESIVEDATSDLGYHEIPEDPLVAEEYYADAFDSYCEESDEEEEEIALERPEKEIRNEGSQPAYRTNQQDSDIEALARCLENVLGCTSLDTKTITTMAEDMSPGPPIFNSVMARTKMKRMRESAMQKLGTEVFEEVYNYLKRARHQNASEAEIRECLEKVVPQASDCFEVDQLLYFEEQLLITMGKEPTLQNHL
In short: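 KinaseProfiler panel of 233 kinases: radiometric filter-binding activity assays with compound at 0.3 or 3 µmol/L. Read-out is percent inhibition.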

[14] = biological target: PI3K p110 alpha/p85 alpha (Mus musculus) (UniProt P26450+P42337); assay: Inhibition of recombinant mouse N-terminal 6His-tagged full length P110alpha/full length mouse p85alpha expressed in baculovirus infected Sf21 cells at 0.3 uM by filter binding assay relative to control
[15] = biological target: BDNF/NT-3 growth factors receptor (Homo sapiens) (UniProt Q16620); assay: Inhibition of N-terminal His6 tagged recombinant human TrkB (455 to end residues) expressed in baculovirus infected Sf21 cells at 0.3 uM by filter binding assay relative to control; in short: as §2
BDNF/NT-3 growth factors receptor (Homo sapiens), sequence (Q16620 32-822 limits assumed): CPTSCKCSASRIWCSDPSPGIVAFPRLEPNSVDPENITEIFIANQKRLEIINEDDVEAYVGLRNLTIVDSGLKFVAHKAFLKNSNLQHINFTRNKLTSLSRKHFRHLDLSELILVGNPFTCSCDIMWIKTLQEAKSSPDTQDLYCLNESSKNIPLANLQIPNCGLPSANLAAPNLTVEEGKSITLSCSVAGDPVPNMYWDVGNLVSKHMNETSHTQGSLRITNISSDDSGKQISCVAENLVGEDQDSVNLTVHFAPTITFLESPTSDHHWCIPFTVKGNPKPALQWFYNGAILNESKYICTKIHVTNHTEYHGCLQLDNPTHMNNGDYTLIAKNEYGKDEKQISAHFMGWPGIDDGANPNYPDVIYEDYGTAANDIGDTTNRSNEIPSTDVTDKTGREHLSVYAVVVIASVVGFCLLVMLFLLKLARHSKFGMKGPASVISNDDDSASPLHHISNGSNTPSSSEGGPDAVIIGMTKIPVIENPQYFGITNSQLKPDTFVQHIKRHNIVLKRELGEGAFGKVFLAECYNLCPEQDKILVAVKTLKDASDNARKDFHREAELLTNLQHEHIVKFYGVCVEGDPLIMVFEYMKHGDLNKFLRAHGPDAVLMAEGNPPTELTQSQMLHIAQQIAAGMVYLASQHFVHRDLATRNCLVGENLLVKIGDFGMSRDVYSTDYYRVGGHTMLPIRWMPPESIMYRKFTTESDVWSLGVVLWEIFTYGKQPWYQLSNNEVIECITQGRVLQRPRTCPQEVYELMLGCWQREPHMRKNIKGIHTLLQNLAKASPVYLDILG

[16] = biological target: Tyrosine-protein kinase Lyn (Homo sapiens) (UniProt P07948); assay: Inhibition of N-terminal His6-tagged recombinant full-length human Lyn expressed in Sf21 cells at 3 uM by filter binding assay relative to control; in short: as §2
Tyrosine-protein kinase Lyn (Homo sapiens), sequence (P07948 2-512 limits assumed): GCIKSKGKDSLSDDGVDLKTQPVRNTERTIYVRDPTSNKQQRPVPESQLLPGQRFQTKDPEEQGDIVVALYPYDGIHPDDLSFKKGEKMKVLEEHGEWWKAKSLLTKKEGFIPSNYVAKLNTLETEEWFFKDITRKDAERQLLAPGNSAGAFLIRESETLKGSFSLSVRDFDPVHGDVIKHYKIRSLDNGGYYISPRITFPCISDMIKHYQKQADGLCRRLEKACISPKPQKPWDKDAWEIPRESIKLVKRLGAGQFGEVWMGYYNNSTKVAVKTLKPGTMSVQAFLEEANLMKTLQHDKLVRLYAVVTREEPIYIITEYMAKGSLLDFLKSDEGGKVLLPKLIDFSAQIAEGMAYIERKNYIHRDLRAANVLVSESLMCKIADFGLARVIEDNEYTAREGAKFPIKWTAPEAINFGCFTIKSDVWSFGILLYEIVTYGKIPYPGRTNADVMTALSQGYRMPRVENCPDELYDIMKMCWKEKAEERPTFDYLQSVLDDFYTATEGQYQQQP

[17] = biological target: Protein kinase C iota type (Homo sapiens) (UniProt P41743); assay: Inhibition of N-terminal His6-tagged recombinant full-length human PKCiota expressed in Sf21 cells at 3 uM by filter binding assay relative to control; in short: as §2
[18] = biological target: Death-associated protein kinase 3 (Homo sapiens) (UniProt O43293); assay: Inhibition of N-terminal GST tagged recombinant human ZIPK (1 to 290 residues) expressed in Escherichia coli at 3 uM by filter binding assay relative to control; in short: as §2
Death-associated protein kinase 3 (Homo sapiens), sequence (O43293 whole entry, looked up, the tested form may be a part): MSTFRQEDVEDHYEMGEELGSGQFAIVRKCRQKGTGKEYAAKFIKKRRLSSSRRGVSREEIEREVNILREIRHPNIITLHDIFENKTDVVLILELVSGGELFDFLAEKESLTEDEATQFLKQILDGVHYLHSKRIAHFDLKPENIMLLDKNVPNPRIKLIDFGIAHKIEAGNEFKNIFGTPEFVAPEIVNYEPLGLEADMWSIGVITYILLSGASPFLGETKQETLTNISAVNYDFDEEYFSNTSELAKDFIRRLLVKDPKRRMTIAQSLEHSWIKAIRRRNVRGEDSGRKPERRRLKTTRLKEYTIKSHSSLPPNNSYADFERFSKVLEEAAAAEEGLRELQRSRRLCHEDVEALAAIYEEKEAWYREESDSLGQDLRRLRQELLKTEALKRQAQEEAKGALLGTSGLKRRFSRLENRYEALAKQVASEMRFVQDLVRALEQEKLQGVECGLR

[19] = biological target: Focal adhesion kinase 1 (Homo sapiens, UniProt Q05397); assay: Inhibition of N-terminal 6His-tagged recombinant human FAK (411 to 686 residues) expressed in baculovirus infected Sf21 cells by filter binding assay
[20] = biological target: High affinity nerve growth factor receptor (Homo sapiens, UniProt P04629); assay: Inhibition of N-terminal His6-tagged recombinant human TrkA (440 to end residues) expressed in baculovirus infected Sf21 cells by filter binding assay
High affinity nerve growth factor receptor, sequence (P04629 whole entry): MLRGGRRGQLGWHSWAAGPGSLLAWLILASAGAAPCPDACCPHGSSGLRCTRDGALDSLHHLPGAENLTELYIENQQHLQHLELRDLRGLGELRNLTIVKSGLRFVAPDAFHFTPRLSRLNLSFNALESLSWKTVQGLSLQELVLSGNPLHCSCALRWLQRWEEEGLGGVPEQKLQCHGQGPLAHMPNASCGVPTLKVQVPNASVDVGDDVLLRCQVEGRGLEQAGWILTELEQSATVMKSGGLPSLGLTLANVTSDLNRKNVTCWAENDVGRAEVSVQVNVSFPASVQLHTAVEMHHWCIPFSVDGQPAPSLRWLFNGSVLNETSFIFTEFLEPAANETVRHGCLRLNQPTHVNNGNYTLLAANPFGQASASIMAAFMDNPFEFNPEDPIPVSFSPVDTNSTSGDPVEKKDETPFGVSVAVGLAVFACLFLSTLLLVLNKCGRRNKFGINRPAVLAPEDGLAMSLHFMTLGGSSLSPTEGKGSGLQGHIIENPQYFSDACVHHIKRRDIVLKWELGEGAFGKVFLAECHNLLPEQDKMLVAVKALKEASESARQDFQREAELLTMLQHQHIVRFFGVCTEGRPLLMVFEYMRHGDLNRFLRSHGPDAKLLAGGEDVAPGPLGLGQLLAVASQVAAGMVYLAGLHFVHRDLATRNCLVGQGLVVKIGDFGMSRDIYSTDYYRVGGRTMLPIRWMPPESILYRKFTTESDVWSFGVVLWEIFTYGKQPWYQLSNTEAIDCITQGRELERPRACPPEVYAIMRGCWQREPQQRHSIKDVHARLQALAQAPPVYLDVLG

[21] = biological target: Insulin receptor (Mus musculus) (UniProt P15208); details: CD-1, dose >= 30.0 mg/kg, route po, time 242.0 min
Insulin receptor (Mus musculus), sequence (P15208 28-748 limits assumed): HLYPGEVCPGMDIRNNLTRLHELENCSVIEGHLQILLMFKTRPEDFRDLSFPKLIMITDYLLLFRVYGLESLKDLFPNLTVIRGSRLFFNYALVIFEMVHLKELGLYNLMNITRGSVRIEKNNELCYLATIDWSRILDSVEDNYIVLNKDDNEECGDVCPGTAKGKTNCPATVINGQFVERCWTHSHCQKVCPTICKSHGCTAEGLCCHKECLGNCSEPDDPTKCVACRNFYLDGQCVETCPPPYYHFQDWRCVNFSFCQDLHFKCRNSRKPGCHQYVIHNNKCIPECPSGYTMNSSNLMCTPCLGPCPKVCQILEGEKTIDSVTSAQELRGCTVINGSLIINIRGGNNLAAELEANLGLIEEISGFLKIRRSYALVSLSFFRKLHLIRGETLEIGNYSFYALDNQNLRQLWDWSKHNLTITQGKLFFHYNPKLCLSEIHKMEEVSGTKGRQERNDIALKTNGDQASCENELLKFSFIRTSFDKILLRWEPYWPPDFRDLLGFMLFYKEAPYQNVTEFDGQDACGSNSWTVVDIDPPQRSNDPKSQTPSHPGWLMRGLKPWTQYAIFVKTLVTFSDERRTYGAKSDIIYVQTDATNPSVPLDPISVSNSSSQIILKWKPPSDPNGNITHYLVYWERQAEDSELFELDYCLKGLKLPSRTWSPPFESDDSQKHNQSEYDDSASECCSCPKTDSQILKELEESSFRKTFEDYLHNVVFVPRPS
Insulin receptor (Mus musculus), sequence (P15208 753-1372 limits assumed): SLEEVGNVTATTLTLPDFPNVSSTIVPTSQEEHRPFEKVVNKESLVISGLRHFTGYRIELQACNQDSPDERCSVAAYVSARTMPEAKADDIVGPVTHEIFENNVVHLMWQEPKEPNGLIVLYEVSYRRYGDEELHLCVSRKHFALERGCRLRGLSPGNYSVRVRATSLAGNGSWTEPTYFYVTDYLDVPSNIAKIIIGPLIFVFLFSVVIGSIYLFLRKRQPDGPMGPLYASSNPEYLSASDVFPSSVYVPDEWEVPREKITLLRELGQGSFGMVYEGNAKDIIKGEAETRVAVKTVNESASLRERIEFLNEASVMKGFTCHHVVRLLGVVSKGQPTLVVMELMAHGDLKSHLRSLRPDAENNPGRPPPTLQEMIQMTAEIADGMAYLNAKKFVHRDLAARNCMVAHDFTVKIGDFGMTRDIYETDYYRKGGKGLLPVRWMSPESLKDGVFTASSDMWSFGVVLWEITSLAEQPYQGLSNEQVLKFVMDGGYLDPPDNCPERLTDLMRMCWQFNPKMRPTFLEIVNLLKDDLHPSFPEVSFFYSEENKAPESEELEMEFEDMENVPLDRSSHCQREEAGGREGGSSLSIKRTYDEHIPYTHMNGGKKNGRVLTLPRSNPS

[22] = biological target: Insulin receptor (Mus musculus) (UniProt P15208); details: CD-1, dose >= 30.0 mg/kg, route po, time 4.25 hrs
[23] = biological target: Insulin receptor (Mus musculus) (UniProt P15208); details: CD-1, dose 30.0 mg/kg, route po, time 21.0 day
[24] = Toxicity in nu/nu CD-1 mouse xenografted with human COLO 205 cells assessed as reduction in body weight at 30 mg/kg, po for 21 days relative to control; parameters: scale not given: the % may be the effect or the level left; details: in vivo, 504 h

CCc1cc(Nc2nccc(-c3c(-c4ccc(OC)c(C(=O)Nc5c(F)cccc5F)c4)nc4ccccn34)n2)c(OC)cc1N1CCC(N2CCN(S(C)(=O)=O)CC2)CC1
IC50 [1]: > 30 µM | Activity [2]: Active | Activity [3]: Active | Activity [4]: 78% | Activity [5]: 3% | Activity [6]: 8% | inhibition (INH) [7]: 100% | IC50 [8]: > 2 µM | IC50 [9]: > 10 µM | IC50 [10]: > 10 µM | IC50 [11]: > 10 µM | inhibition [12]: 0% | inhibition [13]: -8% | inhibition [14]: -10% | inhibition [15]: 4% | inhibition [16]: 37% | inhibition [17]: 0% | inhibition [18]: 27% | IC50 [19]: 0.362 µM | IC50 [20]: 0.701 µM | inhibition [21]: Active | inhibition [22]: Dose-Dependent Effect | inhibition [23]: inactive | Activity [24]: 5%
